Assay results from publication PMC5882533 (Cancer discovery, 2018).
Values joined by “and” are separate entries in the source; they are usually repeats but may differ in a detail not shown here. Equal values may be shown once.

Tests used:
primary CLL cells = experiment: Proliferation of CpG stimulated primary CLL cells; type: cell-based, human; settings: for proliferation of CpG stimulated primary CLL cells: increasing doses, 72h continuously or 4h followed by washout
How it was run: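 Primary CLL cells came from patients meeting 2008 IWCLL criteria. They were either stimulated with CpG oligonucleotides (TLR9 agonist) or left unstimulated (basal). Cells were given increasing concentrations of test compound, either continuously for 72 h or for 4 h followed by washout. Proliferation was measured by MTS assay. Data are shown per individual patient, with averages.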

MEC-1 = experiment: Proliferation of MEC-1 cells; type: cell-based, human; settings: for proliferation: MEC-1, increasing doses, 72h
OCI-LY1 = experiment: Proliferation of OCI-LY1 cells; type: cell-based, human; settings: for proliferation: OCI-LY1, increasing doses, 72h
[1] = system: Ba/F3 (murine interleukin-3 dependent pro-B cell line) splenomegaly
bromodomain of CBP = bromodomain of CBP (Homo sapiens, UniProt Q92793); experiment: Binding affinity
Sequence of bromodomain of CBP (Q92793 1085-1192 limits assumed): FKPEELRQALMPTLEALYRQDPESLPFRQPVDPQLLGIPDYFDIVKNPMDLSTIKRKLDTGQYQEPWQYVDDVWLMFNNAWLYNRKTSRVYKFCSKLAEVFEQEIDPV

[2] = target: T1, bromodomain of EP300 (p300) (Homo sapiens, UniProt Q09472); experiment: Binding affinity
T1 sequence (Q09472 1049-1156 limits assumed): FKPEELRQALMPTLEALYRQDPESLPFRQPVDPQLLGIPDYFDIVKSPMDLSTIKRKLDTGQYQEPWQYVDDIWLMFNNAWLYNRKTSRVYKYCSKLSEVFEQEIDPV

BET family members = experiment: Blocking interactions mediated by the four BET family members; type: biochemical
[3] = Plasma exposure in Ba/F3 splenomegaly mouse model; type: in vivo; settings: 2 mg/kg
[4] = Plasma drug levels in MV4-11 tumor xenograft SCID mice; type: in vivo; settings: mouse
Half-life in rodents = settings: in vivo
Half-life in dogs = settings: dog, in vivo
[5] = Plasma levels in wild type B6 mice; type: in vivo; settings: B6, mouse, oral, 20 mg/kg
[6] = system: Eμ-TCL1 CD5/CD19 positive CLL-like leukemia; experiment: Eμ-TCL1 transgenic mice with de novo leukemia, tumor burden; type: in vivo, mouse
healthy T-cells = experiment: Proliferation of healthy T-cells stimulated with CD3/CD28 agonist antibodies; type: cell-based, human; settings: washout conditions
[7] = system: primary CLL cells co-cultured on stromal cells (9–15c and Hs27); experiment: CLL cell viability in stromal co-culture; type: cell-based, human; settings: 1, 2 or 5μM, 72 h
[8] = system: stromal cells (9–15c and Hs27); experiment: Stromal cell viability; type: cell-based
[9] = system: Eμ-Myc/TCL1 leukemia/lymphoma

SMILES: Cc1sc2c(c1C)C(c1ccc(Cl)cc1)=N[C@@H](CC(=O)OC(C)(C)C)c1nnc(C)n1-2 [JQ1, reference compound]
- proliferation of CpG stimulated primary CLL cells (primary CLL cells): Dose-dependent decrease of proliferation
- proliferation (MEC-1): Dose dependent decrease of proliferation
- proliferation (OCI-LY1): Dose dependent decrease of proliferation

SMILES: Cc1sc2c(c1C)C(c1ccc(Cl)cc1)=N[C@@H](CC(=O)Nc1ccc(O)cc1)c1nnc(C)n1-2 [OTX015, reference compound]
- proliferation of CpG stimulated primary CLL cells (primary CLL cells): Dose-dependent decrease of proliferation
- proliferation (MEC-1): Dose dependent decrease of proliferation
- proliferation (OCI-LY1): Dose dependent decrease of proliferation
- efficacy on splenomegaly relative to 2 mg/kg PLX51107 ([1]; 25 mg/kg OTX015): same level of efficacy

SMILES: Cc1noc(C)c1-c1cnc2c(-c3ccc(C(=O)O)cc3)cn([C@@H](C)c3ccccn3)c2c1 [PLX51107]
- Kd (bromodomain of CBP): ~100 nM
- Kd [2]: ~100 nM
- potency in blocking interactions mediated by the four BET family members (BET family members): low nanomolar potency
- AUC(0-t) [3]: 17700 ng·h/mL and 40 µM·h
- AUC(0-t) [4]: 90100 ng·h/mL and 205 µM·h
- half-life [4]: 2.8 h
- half-life (Half-life in rodents): < 3 h
- half-life (Half-life in dogs): < 3 h
- AUC(0-t) [5]: 96700 ng·h/mL and 220 µM·h
- leukemic disease burden in peripheral blood and spleen vs vehicle ([6]; 20 mg/kg daily, oral gavage, eight days): significantly reduced leukemic disease burden
- reduction of tumor burden compared with OTX015 (50 mg/kg, qd) ([6]; PLX51107 20 mg/kg, qd, thirty day study): more effective than OTX015
- inhibition of proliferation or toxicity (primary CLL cells; CLL cells under basal condition): not observed
- proliferation of CpG stimulated primary CLL cells (primary CLL cells): Dose-dependent decrease of proliferation
- IC50 compared to iBET762, JQ1, or OTX015 (MEC-1; MEC-1): lower IC50
- proliferation (MEC-1): Dose dependent decrease of proliferation
- IC50 compared to iBET762, JQ1, or OTX015 (OCI-LY1; OCI-LY1): lower IC50
- proliferation (OCI-LY1): Dose dependent decrease of proliferation
- anti-proliferative effect (healthy T-cells): no anti-proliferative effect
- cytotoxicity on CLL cells [7]: induces significant cytotoxicity
- effect on stromal cell viability [8]: no effect on stromal cell viability
- inhibition of splenomegaly ([1]; 2 mg/kg PLX51107 dose): Approximately 75%
- tolerability ([1]; mouse, in vivo): well tolerated
- survival ([9]; 20 mg/kg, qd, oral gavage, 70 days treatment): significantly prolonged survival
- tolerability ([9]; mouse, in vivo): well tolerated

SMILES: CCNC(=O)C[C@@H]1N=C(c2ccc(Cl)cc2)c2cc(OC)ccc2-n2c(C)nnc21 [iBET762]
- proliferation of CpG stimulated primary CLL cells (primary CLL cells): Dose-dependent decrease of proliferation
